Measured values from different studies.
Each line is one published result; the experiments were not run side by side.
Organism: Escherichia coli
Effect on: microbial killing

CCn1cc(C(=O)O)c(=O)c2cc(F)c(N3CCNCC3)cc21
MBC (broth dilution; ATCC 8739, ATCC8739): 1 µM

N#CC(=Cc1ccccc1O)C1=NC(=O)C(=Cc2cn(-c3ccccc3)nc2-c2ccccc2)S1
MBC (broth dilution): 0.5 mg/L

CNC1=C([N+](=O)[O-])C2(C(=O)Nc3ccccc32)C2=C(O1)C(=O)c1ccccc1C2=O (stereo not drawn)
MBC (ATCC25922): ≤ 500 mg/L

COc1cc(Cc2cnc(N)nc2N)cc(OC)c1OC
MBC (broth dilution; 48 h): > 32 mg/L

COc1c(C)c(OC)c(C(=O)/C=C/c2ccccc2)c(OC)c1C
MBC (broth dilution; ATCC25922): > 5000 mg/L

CO[C@H]1O[C@H](COC(c2ccccc2)(c2ccccc2)c2ccccc2)[C@@H](OC(=O)c2ccc(C(C)(C)C)cc2)[C@H](OC(=O)c2ccc(C(C)(C)C)cc2)[C@H]1OC(=O)c1ccc(C(C)(C)C)cc1
MBC (broth dilution): 16 mg/L

COc1c(C)c(OC(=O)c2ccccc2)c(C)c(O)c1C(=O)/C=C/c1ccccc1
MBC (broth dilution; ATCC25922): > 5000 mg/L

CN[C@H](CC(C)C)C(=O)N[C@H]1C(=O)N[C@@H](CC(N)=O)C(=O)N[C@H]2C(=O)N[C@H]3C(=O)N[C@H](C(=O)N[C@H](C(=O)O)c4cc(O)cc(O)c4-c4cc3ccc4O)[C@H](O)c3ccc(c(Cl)c3)Oc3cc2cc(c3O[C@@H]2O[C@H](CO)[C@@H](O)[C@H](O)[C@H]2O[C@H]2C[C@](C)(N)[C@H](O)[C@H](C)O2)Oc2ccc(cc2Cl)[C@H]1O
MBC (broth dilution; ATCC 8739, ATCC8739): > 128 µM

N#CC(=Cc1cn(-c2ccccc2)nc1-c1ccccc1)C1=NC(=O)CS1
MBC (broth dilution): 0.25 mg/L

O=c1[nH]cc(F)c(=O)[nH]1
MBC (broth dilution; 48 h): > 32 mg/L

COc1c(C)c(OC(=O)c2ccc(C)cc2)c(C)c(O)c1C(=O)/C=C/c1ccccc1
MBC (broth dilution; ATCC25922): > 5000 mg/L

O=C(O)c1cn(C2CC2)c2cc(N3CCNCC3)c(F)cc2c1=O
MBC (broth dilution): 0.25 mg/L
